Measurements: ChEMBL document CHEMBL1123067, “Evaluation of the brain-specific delivery of radioiodinated (iodophenyl)alkyl-substituted amines coupled to a dihydropyridine carrier” (J Med Chem, 1985)

Tests used:
Format in all cases: ADME, organism-based
Rattus norvegicus [1] = assay: Distribution of radioactivity in kidney tissues of Sprague-Dawley rats after 30 min injection by intravenously; value ranges from 1.56-1.83; conditions: in vivo, iv, 0.5 h
Rattus norvegicus [2] = assay: Distribution of radioactivity in liver tissues of Sprague-Dawley rats after 30 min injection by intravenously; value ranges from 1.77-2.08; conditions: in vivo, iv, 0.5 h
Rattus norvegicus [3] = assay: Distribution of radioactivity in liver tissues of Sprague-Dawley rats after 5 min injection by intravenously; value ranges from 2.98-3.22; conditions: in vivo, iv
Rattus norvegicus [4] = assay: Distribution of radioactivity in liver tissues of Sprague-Dawley rats after 60 min injection by intravenously; value ranges from 1.12-1.44; conditions: in vivo, iv, 1 h
Rattus norvegicus [5] = assay: Distribution of radioactivity in lung tissues of Sprague-Dawley rats after 15 min injection by intravenously; value ranges from 1.05-1.5; conditions: in vivo, iv, 0.25 h
Rattus norvegicus [6] = assay: Distribution of radioactivity in kidney tissues of Sprague-Dawley rats after 5 min injection by intravenously; value ranges from 3.18-4.74; conditions: in vivo, iv
Rattus norvegicus [7] = assay: Distribution of radioactivity in kidney tissues of Sprague-Dawley rats after 60 min injection by intravenously; value ranges from 1.17-1.48; conditions: in vivo, iv, 1 h
Rattus norvegicus [8] = assay: Distribution of radioactivity in liver tissues of Sprague-Dawley rats after 15 min injection by intravenously; value ranges from 2.43-2.92; conditions: in vivo, iv, 0.25 h
Rattus norvegicus [9] = assay: Distribution of radioactivity in heart tissues of Sprague-Dawley rats after 15 min injection by intravenously; value ranges from 0.89-1.24; conditions: in vivo, iv, 0.25 h
Method in brief: (§1)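 Female Sprague-Dawley rats, 10–12 weeks old (170–200 g), fed ad libitum. The ¹²⁵I-labelled agent was dissolved in minimal Me2SO, diluted with saline to a final 20% Me2SO, filtered (0.22 μm), and injected into a lateral tail vein under ether anaesthesia. Tissues were counted against samples of the injected solution and expressed as % injected dose/g (mean, range). Brain/blood ratio is from the means.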

Rattus norvegicus [10] = assay: Distribution of radioactivity in lung tissues of Sprague-Dawley rats after 30 min injection by intravenously; value ranges from 0.86-1.13; conditions: in vivo, iv, 0.5 h
Rattus norvegicus [11] = assay: Distribution of radioactivity in lung tissues of Sprague-Dawley rats after 5 min injection by intravenously; value ranges from 1.35-1.74; conditions: in vivo, iv
Rattus norvegicus [12] = assay: Distribution of radioactivity in lung tissues of Sprague-Dawley rats after 60 min injection by intravenously; value ranges from 0.61-0.86; conditions: in vivo, iv, 1 h
Rattus norvegicus [13] = assay: Distribution of radioactivity in brain tissues of Sprague-Dawley rats after 60 min injection by intravenously; value ranges from 0.15-0.19; conditions: in vivo, iv, 1 h; method in brief: as §1
Rattus norvegicus [14] = assay: Distribution of radioactivity in blood tissues of Sprague-Dawley rats after 60 min injection by intravenously; value ranges from 0.54-0.63; conditions: in vivo, iv, 1 h; method in brief: as §1
Rattus norvegicus [15] = assay: Distribution of radioactivity in heart tissues of Sprague-Dawley rats after 60 min injection by intravenously; value ranges from 0.64-0.86; conditions: in vivo, iv, 1 h
Rattus norvegicus [16] = assay: Distribution of radioactivity in kidney tissues of Sprague-Dawley rats after 15 min injection by intravenously; value ranges from 2.24-3.12; conditions: in vivo, iv, 0.25 h
Rattus norvegicus [17] = assay: Distribution of radioactivity in brain tissues of Sprague-Dawley rats after 15 min injection by intravenously; value ranges from 0.20-0.25; conditions: in vivo, iv, 0.25 h; method in brief: as §1
Rattus norvegicus [18] = assay: Distribution of radioactivity in brain tissues of Sprague-Dawley rats after 30 min injection by intravenously; value ranges from 0.17-0.20; conditions: in vivo, iv, 0.5 h; method in brief: as §1
Rattus norvegicus [19] = assay: Distribution of radioactivity in blood tissues of Sprague-Dawley rats after 15 min injection by intravenously; value ranges from 0.97-1.12; conditions: in vivo, iv, 0.25 h; method in brief: as §1
Rattus norvegicus [20] = assay: Distribution of radioactivity in blood tissues of Sprague-Dawley rats after 30 min injection by intravenously; value ranges from 0.73-0.85; conditions: in vivo, iv, 0.5 h; method in brief: as §1
Rattus norvegicus [21] = assay: Distribution of radioactivity in blood tissues of Sprague-Dawley rats after 5 min injection by intravenously; value ranges from 1.38-1.5; conditions: in vivo, iv; method in brief: as §1
Rattus norvegicus [22] = assay: Distribution of radioactivity in heart tissues of Sprague-Dawley rats after 5 min injection by intravenously; value ranges from 1.24-1.46; conditions: in vivo, iv
Rattus norvegicus [23] = assay: Distribution of radioactivity in brain tissues of Sprague-Dawley rats after 5 min injection by intravenously; value ranges from 0.28-0.37; conditions: in vivo, iv; method in brief: as §1
[24] = Brain to blood ratio in Sprague-Dawley rats after 5 min injection by intravenously; conditions: rat, brain and blood, iv; method in brief: as §1
[25] = Brain to blood ratio in Sprague-Dawley rats after 60 min injection by intravenously; conditions: rat, brain and blood, iv; method in brief: as §1
[26] = Brain to blood ratio in Sprague-Dawley rats after 30 min injection by intravenously; conditions: rat, brain and blood, iv; method in brief: as §1
Rattus norvegicus [27] = assay: Distribution of radioactivity in heart tissues of Sprague-Dawley rats after 30 min injection by intravenously; value ranges from 0.75-1.03; conditions: in vivo, iv, 0.5 h; method in brief: as §1
[28] = Brain to blood ratio in Sprague-Dawley rats after 15 min injection by intravenously; conditions: rat, brain and blood, iv; method in brief: as §1

Distribution (Rattus norvegicus [1]): 1.72%
Distribution (Rattus norvegicus [2]): 1.89%
Distribution (Rattus norvegicus [3]): 3.1%
Distribution (Rattus norvegicus [4]): 1.24%
Distribution (Rattus norvegicus [5]): 1.2%
Distribution (Rattus norvegicus [6]): 4.19%
Distribution (Rattus norvegicus [7]): 1.28%
Distribution (Rattus norvegicus [8]): 2.63%
Distribution (Rattus norvegicus [9]): 1.08%
Distribution (Rattus norvegicus [10]): 0.97%
Distribution (Rattus norvegicus [11]): 1.48%
Distribution (Rattus norvegicus [12]): 0.66%
Distribution (Rattus norvegicus [13]): 0.17%
Distribution (Rattus norvegicus [14]): 0.57%
Distribution (Rattus norvegicus [15]): 0.72%
Distribution (Rattus norvegicus [16]): 2.54%
Distribution (Rattus norvegicus [17]): 0.22%
Distribution (Rattus norvegicus [18]): 0.18%
Distribution (Rattus norvegicus [19]): 1.03%
Distribution (Rattus norvegicus [20]): 0.77%
Distribution (Rattus norvegicus [21]): 1.42%
Distribution (Rattus norvegicus [22]): 1.37%
Distribution (Rattus norvegicus [23]): 0.32%
Kp at 5 min [24]: 0.22
Kp at 1 h [25]: 0.29
Kp at 0.5 h [26]: 0.23
Distribution (Rattus norvegicus [27]): 0.86%
Kp at 0.25 h [28]: 0.21
SMILES: CN1C=CCC(C(=O)NCCc2ccc([125I])cc2)=C1
